Results taken from ChEMBL document CHEMBL3045650, “Design, synthesis, and 3D-QSAR analysis of novel 1,3,4-oxadiazol-2(3H)-ones as protoporphyrinogen oxidase inhibitors” (J Agric Food Chem, 2010).

tested on: Digitaria sanguinalis; experiment: Post-emergence herbicidal activity against Digitaria sanguinalis (hairy crabgrass) assessed as growth inhibition at emulsified concentrate of 150 g/ai ha after 15 days by greenhouse test; assay type: functional
Summary of the method: (§1)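 About 20 seeds sown 1–3 cm deep, grown at 15–30 °C and 50% RH. Monocot seedlings sprayed postemergence at the one-leaf stage with a 100 g/L emulsifiable concentrate (DMF/Tween-80) diluted in water, 150 g ai/ha. Untreated and solvent controls included. Visual rating at 15 days, three replicates.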

Compound | inhibition (INH) [%]
CCOC(=O)Sc1nc2cc(-n3nc(C(C)(C)C)oc3=O)c(F)cc2s1 | 0
COC(=O)CSc1nc2cc(-n3nc(C(C)(C)C)oc3=O)c(F)cc2s1 | 0
CCOC(=O)C(C)(C)Sc1nc2cc(-n3nc(C(C)(C)C)oc3=O)c(F)cc2s1 | 0
CCOC(=O)CCSc1nc2cc(-n3nc(C(C)(C)C)oc3=O)c(F)cc2s1 | 0
CCOC(=O)Sc1nc2cc(-n3nc(C(C)(C)C)oc3=O)c(Cl)cc2s1 | 0
CCOC(=O)CSc1nc2cc(-n3nc(C(C)(C)C)oc3=O)c(Cl)cc2s1 | 0
CCOC(=O)C(C)(C)Sc1nc2cc(-n3nc(C(C)(C)C)oc3=O)c(Cl)cc2s1 | 0
CCOC(=O)CCCSc1nc2cc(-n3nc(C(C)(C)C)oc3=O)c(Cl)cc2s1 | 0
CCOC(=O)C(C)Sc1nc2cc(-n3nc(C(C)(C)C)oc3=O)c(Br)cc2s1 (stereo unspecified) | 0
CCOC(=O)CCSc1nc2cc(-n3nc(C(C)(C)C)oc3=O)c(Br)cc2s1 | 0
C#CCSc1nc2cc(-n3nc(C(C)(C)C)oc3=O)c(Br)cc2s1 | 0
CCCOC(=O)CSc1nc2cc(-n3nc(C(C)(C)C)oc3=O)c(Br)cc2s1 | 0
COC(=O)/C=C/CSc1nc2cc(-n3nc(C(C)(C)C)oc3=O)c(F)cc2s1 | 0

tested on: Echinochloa crus-galli; experiment: Post-emergence herbicidal activity against Echinochloa crus-galli (barnyard grass) assessed as growth inhibition at emulsified concentrate of 150 g/ai ha after 15 days by greenhouse test; assay type: functional; summary of the method: as §1

Compound | inhibition (INH) [%]
CCOC(=O)Sc1nc2cc(-n3nc(C(C)(C)C)oc3=O)c(F)cc2s1 | 0
COC(=O)CSc1nc2cc(-n3nc(C(C)(C)C)oc3=O)c(F)cc2s1 | 0
CCOC(=O)C(C)(C)Sc1nc2cc(-n3nc(C(C)(C)C)oc3=O)c(F)cc2s1 | 0
CCOC(=O)CCSc1nc2cc(-n3nc(C(C)(C)C)oc3=O)c(F)cc2s1 | 0
CCOC(=O)Sc1nc2cc(-n3nc(C(C)(C)C)oc3=O)c(Cl)cc2s1 | 0
CCOC(=O)CSc1nc2cc(-n3nc(C(C)(C)C)oc3=O)c(Cl)cc2s1 | 0
CCOC(=O)C(C)(C)Sc1nc2cc(-n3nc(C(C)(C)C)oc3=O)c(Cl)cc2s1 | 0
CCOC(=O)CCCSc1nc2cc(-n3nc(C(C)(C)C)oc3=O)c(Cl)cc2s1 | 0
CCOC(=O)C(C)Sc1nc2cc(-n3nc(C(C)(C)C)oc3=O)c(Br)cc2s1 (stereo unspecified) | 0
CCOC(=O)CCSc1nc2cc(-n3nc(C(C)(C)C)oc3=O)c(Br)cc2s1 | 0
C#CCSc1nc2cc(-n3nc(C(C)(C)C)oc3=O)c(Br)cc2s1 | 0
CCCOC(=O)CSc1nc2cc(-n3nc(C(C)(C)C)oc3=O)c(Br)cc2s1 | 0
COC(=O)/C=C/CSc1nc2cc(-n3nc(C(C)(C)C)oc3=O)c(F)cc2s1 | 0

tested on: Eclipta prostrata; experiment: Post-emergence herbicidal activity against Eclipta prostrata assessed as growth inhibition at emulsified concentrate of 150 g/ai ha after 15 days by greenhouse test; assay type: functional
Summary of the method: (§2)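 About 20 seeds sown 1–3 cm deep, grown at 15–30 °C and 50% RH. Dicot seedlings sprayed postemergence at the two-leaf stage with a 100 g/L emulsifiable concentrate (DMF/Tween-80) diluted in water, 150 g ai/ha. Untreated and solvent controls included. Visual rating at 15 days, three replicates.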

Compound | inhibition (INH) [%]
CCOC(=O)Sc1nc2cc(-n3nc(C(C)(C)C)oc3=O)c(F)cc2s1 | 0
COC(=O)CSc1nc2cc(-n3nc(C(C)(C)C)oc3=O)c(F)cc2s1 | 0
CCOC(=O)C(C)(C)Sc1nc2cc(-n3nc(C(C)(C)C)oc3=O)c(F)cc2s1 | 70
CCOC(=O)CCSc1nc2cc(-n3nc(C(C)(C)C)oc3=O)c(F)cc2s1 | 50
CCOC(=O)Sc1nc2cc(-n3nc(C(C)(C)C)oc3=O)c(Cl)cc2s1 | 40
CCOC(=O)CSc1nc2cc(-n3nc(C(C)(C)C)oc3=O)c(Cl)cc2s1 | 60
CCOC(=O)C(C)(C)Sc1nc2cc(-n3nc(C(C)(C)C)oc3=O)c(Cl)cc2s1 | 50
CCOC(=O)CCCSc1nc2cc(-n3nc(C(C)(C)C)oc3=O)c(Cl)cc2s1 | 0
CCOC(=O)C(C)Sc1nc2cc(-n3nc(C(C)(C)C)oc3=O)c(Br)cc2s1 (stereo unspecified) | 60
CCOC(=O)CCSc1nc2cc(-n3nc(C(C)(C)C)oc3=O)c(Br)cc2s1 | 30
C#CCSc1nc2cc(-n3nc(C(C)(C)C)oc3=O)c(Br)cc2s1 | 40
CCCOC(=O)CSc1nc2cc(-n3nc(C(C)(C)C)oc3=O)c(Br)cc2s1 | 30
COC(=O)/C=C/CSc1nc2cc(-n3nc(C(C)(C)C)oc3=O)c(F)cc2s1 | 50

tested on: Amaranthus retroflexus; experiment: Post-emergence herbicidal activity against Amaranthus retroflexus assessed as growth inhibition at emulsified concentrate of 150 g/ai ha after 15 days by greenhouse test; assay type: functional; summary of the method: as §2

Compound | inhibition (INH) [%]
CCOC(=O)Sc1nc2cc(-n3nc(C(C)(C)C)oc3=O)c(F)cc2s1 | 0
COC(=O)CSc1nc2cc(-n3nc(C(C)(C)C)oc3=O)c(F)cc2s1 | 60
CCOC(=O)C(C)(C)Sc1nc2cc(-n3nc(C(C)(C)C)oc3=O)c(F)cc2s1 | 60
CCOC(=O)CCSc1nc2cc(-n3nc(C(C)(C)C)oc3=O)c(F)cc2s1 | 50
CCOC(=O)Sc1nc2cc(-n3nc(C(C)(C)C)oc3=O)c(Cl)cc2s1 | 70
CCOC(=O)CSc1nc2cc(-n3nc(C(C)(C)C)oc3=O)c(Cl)cc2s1 | 70
CCOC(=O)C(C)(C)Sc1nc2cc(-n3nc(C(C)(C)C)oc3=O)c(Cl)cc2s1 | 50
CCOC(=O)CCCSc1nc2cc(-n3nc(C(C)(C)C)oc3=O)c(Cl)cc2s1 | 50
CCOC(=O)C(C)Sc1nc2cc(-n3nc(C(C)(C)C)oc3=O)c(Br)cc2s1 (stereo unspecified) | 70
CCOC(=O)CCSc1nc2cc(-n3nc(C(C)(C)C)oc3=O)c(Br)cc2s1 | 0
C#CCSc1nc2cc(-n3nc(C(C)(C)C)oc3=O)c(Br)cc2s1 | 40
CCCOC(=O)CSc1nc2cc(-n3nc(C(C)(C)C)oc3=O)c(Br)cc2s1 | 50
COC(=O)/C=C/CSc1nc2cc(-n3nc(C(C)(C)C)oc3=O)c(F)cc2s1 | 40

tested on: Brassica juncea; experiment: Post-emergence herbicidal activity against Brassica juncea assessed as growth inhibition at emulsified concentrate of 150 g/ai ha after 15 days by greenhouse test; assay type: functional; summary of the method: as §2

Compound | inhibition (INH) [%]
CCOC(=O)Sc1nc2cc(-n3nc(C(C)(C)C)oc3=O)c(F)cc2s1 | 0
COC(=O)CSc1nc2cc(-n3nc(C(C)(C)C)oc3=O)c(F)cc2s1 | 0
CCOC(=O)C(C)(C)Sc1nc2cc(-n3nc(C(C)(C)C)oc3=O)c(F)cc2s1 | 50
CCOC(=O)CCSc1nc2cc(-n3nc(C(C)(C)C)oc3=O)c(F)cc2s1 | 60
CCOC(=O)Sc1nc2cc(-n3nc(C(C)(C)C)oc3=O)c(Cl)cc2s1 | 70
CCOC(=O)CSc1nc2cc(-n3nc(C(C)(C)C)oc3=O)c(Cl)cc2s1 | 50
CCOC(=O)C(C)(C)Sc1nc2cc(-n3nc(C(C)(C)C)oc3=O)c(Cl)cc2s1 | 60
CCOC(=O)CCCSc1nc2cc(-n3nc(C(C)(C)C)oc3=O)c(Cl)cc2s1 | 0
CCOC(=O)C(C)Sc1nc2cc(-n3nc(C(C)(C)C)oc3=O)c(Br)cc2s1 (stereo unspecified) | 0
CCOC(=O)CCSc1nc2cc(-n3nc(C(C)(C)C)oc3=O)c(Br)cc2s1 | 0
C#CCSc1nc2cc(-n3nc(C(C)(C)C)oc3=O)c(Br)cc2s1 | 40
CCCOC(=O)CSc1nc2cc(-n3nc(C(C)(C)C)oc3=O)c(Br)cc2s1 | 0
COC(=O)/C=C/CSc1nc2cc(-n3nc(C(C)(C)C)oc3=O)c(F)cc2s1 | 40

tested on: Poa annua; experiment: Post-emergence herbicidal activity against Poa annua assessed as growth inhibition at emulsified concentrate of 150 g/ai ha after 15 days by greenhouse test; assay type: functional; summary of the method: as §1

Compound | inhibition (INH) [%]
CCOC(=O)Sc1nc2cc(-n3nc(C(C)(C)C)oc3=O)c(F)cc2s1 | 0
COC(=O)CSc1nc2cc(-n3nc(C(C)(C)C)oc3=O)c(F)cc2s1 | 0
CCOC(=O)C(C)(C)Sc1nc2cc(-n3nc(C(C)(C)C)oc3=O)c(F)cc2s1 | 0
CCOC(=O)CCSc1nc2cc(-n3nc(C(C)(C)C)oc3=O)c(F)cc2s1 | 0
CCOC(=O)Sc1nc2cc(-n3nc(C(C)(C)C)oc3=O)c(Cl)cc2s1 | 0
CCOC(=O)CSc1nc2cc(-n3nc(C(C)(C)C)oc3=O)c(Cl)cc2s1 | 0
CCOC(=O)C(C)(C)Sc1nc2cc(-n3nc(C(C)(C)C)oc3=O)c(Cl)cc2s1 | 0
CCOC(=O)CCCSc1nc2cc(-n3nc(C(C)(C)C)oc3=O)c(Cl)cc2s1 | 0
CCOC(=O)C(C)Sc1nc2cc(-n3nc(C(C)(C)C)oc3=O)c(Br)cc2s1 (stereo unspecified) | 0
CCOC(=O)CCSc1nc2cc(-n3nc(C(C)(C)C)oc3=O)c(Br)cc2s1 | 0
C#CCSc1nc2cc(-n3nc(C(C)(C)C)oc3=O)c(Br)cc2s1 | 0
CCCOC(=O)CSc1nc2cc(-n3nc(C(C)(C)C)oc3=O)c(Br)cc2s1 | 0
COC(=O)/C=C/CSc1nc2cc(-n3nc(C(C)(C)C)oc3=O)c(F)cc2s1 | 0

target: T1, Protoporphyrinogen oxidase (Homo sapiens, UniProt P50336); experiment: Inhibition of Homo sapiens (human) recombinant protoporphyrinogen oxidase expressed in Escherichia coli JM109 assessed as oxidation of protoporphyrinogen IX substrate by fluorescence assay
T1 sequence (P50336 whole entry): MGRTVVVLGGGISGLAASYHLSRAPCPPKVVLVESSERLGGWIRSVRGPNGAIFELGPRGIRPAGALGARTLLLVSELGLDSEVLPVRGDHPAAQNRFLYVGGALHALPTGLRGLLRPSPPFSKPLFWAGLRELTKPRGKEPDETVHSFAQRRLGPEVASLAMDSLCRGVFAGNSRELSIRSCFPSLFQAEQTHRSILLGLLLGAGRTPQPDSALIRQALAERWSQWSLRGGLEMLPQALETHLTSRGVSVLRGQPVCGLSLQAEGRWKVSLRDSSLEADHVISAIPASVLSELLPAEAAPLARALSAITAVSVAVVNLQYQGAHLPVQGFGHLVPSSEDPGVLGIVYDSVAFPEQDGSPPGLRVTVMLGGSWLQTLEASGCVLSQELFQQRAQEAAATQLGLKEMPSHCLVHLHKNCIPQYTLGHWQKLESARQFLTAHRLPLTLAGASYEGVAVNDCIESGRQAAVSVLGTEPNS

Compound | Ki [nM]
CCOC(=O)Sc1nc2cc(-n3nc(C(C)(C)C)oc3=O)c(F)cc2s1 | 1300
COC(=O)CSc1nc2cc(-n3nc(C(C)(C)C)oc3=O)c(F)cc2s1 | 3990
CCOC(=O)C(C)(C)Sc1nc2cc(-n3nc(C(C)(C)C)oc3=O)c(F)cc2s1 | 1540
CCOC(=O)CCSc1nc2cc(-n3nc(C(C)(C)C)oc3=O)c(F)cc2s1 | 320
CCOC(=O)Sc1nc2cc(-n3nc(C(C)(C)C)oc3=O)c(Cl)cc2s1 | 330
CCOC(=O)CSc1nc2cc(-n3nc(C(C)(C)C)oc3=O)c(Cl)cc2s1 | 1010
CCOC(=O)C(C)(C)Sc1nc2cc(-n3nc(C(C)(C)C)oc3=O)c(Cl)cc2s1 | 1350
CCOC(=O)CCCSc1nc2cc(-n3nc(C(C)(C)C)oc3=O)c(Cl)cc2s1 | 2020
CCOC(=O)C(C)Sc1nc2cc(-n3nc(C(C)(C)C)oc3=O)c(Br)cc2s1 (stereo unspecified) | 8130
CCOC(=O)CCSc1nc2cc(-n3nc(C(C)(C)C)oc3=O)c(Br)cc2s1 | 1690
C#CCSc1nc2cc(-n3nc(C(C)(C)C)oc3=O)c(Br)cc2s1 | 11100
CCCOC(=O)CSc1nc2cc(-n3nc(C(C)(C)C)oc3=O)c(Br)cc2s1 | 3100
COC(=O)/C=C/CSc1nc2cc(-n3nc(C(C)(C)C)oc3=O)c(F)cc2s1 | 7480
